The source made the active and inactive calls. The rule behind the calls is not given here.
Key:
[1] = system: HepG2; assay: Cytotoxicity against human HepG2 cells assessed as cell viability at 10 uM after 6 hrs by MTS assay; type: functional, cell-based
[2] = system: HepG2; assay: Cytotoxicity against human HepG2 cells assessed as cell viability at 50 uM after 6 hrs by MTS assay; type: functional, cell-based
[3] = molecular target: T1, Nuclear factor erythroid 2-related factor 2 (Mus musculus) (UniProt Q60795); assay: Induction of nuclear NrF2 expression in wild type MEF […] at 10 to 20 uM after 24 hrs by Western blotting relative to control; type: functional
T1 sequence (whole entry): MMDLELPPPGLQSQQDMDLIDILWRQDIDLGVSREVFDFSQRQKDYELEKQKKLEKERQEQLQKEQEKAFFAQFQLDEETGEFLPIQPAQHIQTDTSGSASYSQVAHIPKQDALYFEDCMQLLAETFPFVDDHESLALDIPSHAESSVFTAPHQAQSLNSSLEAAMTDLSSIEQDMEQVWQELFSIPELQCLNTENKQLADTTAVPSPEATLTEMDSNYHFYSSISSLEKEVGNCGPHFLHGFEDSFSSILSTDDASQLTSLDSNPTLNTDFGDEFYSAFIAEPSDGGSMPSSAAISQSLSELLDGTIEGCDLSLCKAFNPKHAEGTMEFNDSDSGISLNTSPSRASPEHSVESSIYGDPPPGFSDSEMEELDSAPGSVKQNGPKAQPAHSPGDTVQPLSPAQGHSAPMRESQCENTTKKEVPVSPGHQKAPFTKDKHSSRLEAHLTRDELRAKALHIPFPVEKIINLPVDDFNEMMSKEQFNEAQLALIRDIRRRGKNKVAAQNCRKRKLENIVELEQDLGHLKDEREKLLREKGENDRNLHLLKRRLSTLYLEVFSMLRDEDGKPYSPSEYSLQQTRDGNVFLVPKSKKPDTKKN
How it was run: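 Wildtype MEF at 50% confluence treated with vehicle or 10 or 20 μM for 24 h; washed, trypsinized, nuclear extracts prepared. 20 μg nuclear protein per lane, 4-20% gradient gel, nitrocellulose, milk block, primary antibody overnight 4 °C, HRP secondary, chemiluminescence. Nrf2 band normalized to Lamin A, then to vehicle control; mean ± SD, n=3.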

[4] = molecular target: T1, Nuclear factor erythroid 2-related factor 2 (Mus musculus); assay: Induction of nuclear NrF2-mediated GCLc expression in wild type MEF at 20 uM after 24 hrs by Western blotting relative to control; type: functional
How it was run: (§1)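 Wildtype or Nrf2−/− MEF at 50% confluence given vehicle or 10 or 20 μM for 24 h; cytoplasmic extracts, 50 μg protein per lane, 4-20% gradient gel, nitrocellulose, western blot for GCLc with HRP secondary and chemiluminescence. GCLc normalized to actin, then to vehicle control; mean ± SD of 3 independent experiments.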

[5] = molecular target: T1, Nuclear factor erythroid 2-related factor 2 (Mus musculus); assay: Induction of NrF2-mediated glutathione production in wild type MEF at 10 uM after 24 hrs using Elmans reagent relative to control; type: functional
How it was run: (§2)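 Wildtype or Nrf2−/− MEF at 50% confluence given vehicle or 10 or 20 μM for 0, 6, 9 or 24 h; washed, lysed in 5% metaphosphoric acid, protein removed by centrifugation. Free GSH by enzymatic recycling with Ellman's reagent, absorbance over time; normalized to BCA protein and to vehicle control; mean ± SD, n=3.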

[6] = molecular target: T2, Nuclear factor erythroid 2-related factor 2 (Homo sapiens) (UniProt Q16236); assay: Induction of NrF2 in human HepG2 cells at 10 uM after 6 hrs by ARE-luciferase reporter gene assay; type: functional, cell-based
T2 sequence (whole entry): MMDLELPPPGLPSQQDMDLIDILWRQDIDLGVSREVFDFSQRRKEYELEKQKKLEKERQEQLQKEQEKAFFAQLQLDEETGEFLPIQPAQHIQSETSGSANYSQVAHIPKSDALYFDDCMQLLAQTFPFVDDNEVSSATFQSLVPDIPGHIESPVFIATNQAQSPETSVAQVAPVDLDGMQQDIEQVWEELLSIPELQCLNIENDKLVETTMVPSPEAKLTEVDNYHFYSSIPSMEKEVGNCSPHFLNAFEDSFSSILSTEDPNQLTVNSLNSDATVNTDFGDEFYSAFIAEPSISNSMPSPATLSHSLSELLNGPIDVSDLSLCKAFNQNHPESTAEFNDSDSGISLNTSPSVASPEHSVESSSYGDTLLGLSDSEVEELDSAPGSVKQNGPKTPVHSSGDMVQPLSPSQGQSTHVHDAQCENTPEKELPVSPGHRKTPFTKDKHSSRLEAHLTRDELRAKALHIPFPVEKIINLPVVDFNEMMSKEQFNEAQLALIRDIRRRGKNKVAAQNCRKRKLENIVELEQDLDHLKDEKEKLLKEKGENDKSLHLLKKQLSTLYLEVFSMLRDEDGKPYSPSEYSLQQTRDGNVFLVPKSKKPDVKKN
How it was run: (§3)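 HepG2 ARE-luciferase reporter cells at 50% confluence, fresh medium with vehicle or 5, 10 or 20 μM compound for 6 h. Washed in PBS, lysed, luciferase activity of extracts read in single-tube luminometer; normalized to vehicle control; mean ± SD of 3 independent experiments.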

[7] = molecular target: T2, Nuclear factor erythroid 2-related factor 2 (Homo sapiens); assay: Induction of NrF2 in human HepG2 cells at 20 uM after 6 hrs by ARE-luciferase reporter gene assay relative to control; type: functional, cell-based; how it was run: as §3
[8] = molecular target: T1, Nuclear factor erythroid 2-related factor 2 (Mus musculus); assay: Induction of NrF2-mediated glutathione production in wild type MEF at 20 uM after 24 hrs using Elmans reagent relative to control; type: functional; how it was run: as §2
[9] = molecular target: T1, Nuclear factor erythroid 2-related factor 2 (Mus musculus); assay: Reduction of NrF2-mediated glutathione production in wild type MEF at 10 uM after 6 hrs using Elmans reagent relative to control; type: functional; parameters: scale not given: the % may be the effect or the level left; how it was run: as §2
[10] = molecular target: T1, Nuclear factor erythroid 2-related factor 2 (Mus musculus); assay: Reduction of NrF2-mediated glutathione production in wild type MEF at 20 uM after 6 hrs using Elmans reagent relative to control; type: functional; parameters: scale not given: the % may be the effect or the level left; how it was run: as §2
[11] = system: HepG2; assay: Cytotoxicity against human HepG2 cells assessed as cell viability at 50 uM after 6 hrs by MTS assay relative to control; type: functional; details: HepG2, 6 h, read-out: Activity
[12] = system: HepG2; assay: Cytotoxicity against human HepG2 cells assessed as decrease in cell viability at 10 to 20 uM after 6 hrs by MTS assay; type: functional, cell-based
[13] = system: HepG2; assay: Cytotoxicity against human HepG2 cells assessed as cell viability at 20 uM after 6 hrs by MTS assay; details: HepG2, 6 h, read-out: Activity
[14] = system: MEF; assay: Induction of GCLc in NrF2-deficient MEF at 20 uM after 24 hrs by Western blotting relative to control; type: functional, cell-based; details: Mus musculus; how it was run: as §1
[15] = molecular target: T1, Nuclear factor erythroid 2-related factor 2 (Mus musculus); assay: Ratio of compound to sulforaphane activity for induction of nuclear NrF2 mediated GCLc in wild type MEF; type: functional
[16] = system: MEF; assay: Induction of glutathione production in NrF2 deficient MEF at 10 uM after 24 hrs using Elmans reagent relative to control; type: functional, Mus musculus; how it was run: as §2
[17] = system: MEF; assay: Induction of glutathione production in NrF2 deficient MEF at 20 uM after 24 hrs using Elmans reagent relative to control; type: functional, Mus musculus; how it was run: as §2
[18] = molecular target: T1, Nuclear factor erythroid 2-related factor 2 (Mus musculus); assay: Induction of NrF2-mediated glutathione production in wild type MEF at 10 uM after 6 hrs using Elmans reagent relative to control; type: functional; how it was run: as §2
[19] = molecular target: T2, Nuclear factor erythroid 2-related factor 2 (Homo sapiens); assay: Induction of NrF2 in human HepG2 cells after 6 hrs by ARE-luciferase reporter gene assay; type: functional, cell-based; how it was run: as §3
[20] = system: HepG2; assay: Cytotoxicity against human HepG2 cells assessed as decrease in cell viability after 6 hrs by MTS assay; type: functional, cell-based
[21] = system: MEF; assay: Cytotoxicity against wild type MEF; type: cell-based; details: mouse
[22] = system: MEF; assay: Cytotoxicity against NrF2 deficient MEF; type: cell-based; details: mouse
[23] = molecular target: T2, Nuclear factor erythroid 2-related factor 2 (Homo sapiens); assay: Ratio of compound to sulforaphane for induction of NrF2 in human HepG2 cells; type: functional, cell-based
[24] = molecular target: T1, Nuclear factor erythroid 2-related factor 2 (Mus musculus); assay: Induction of NrF2-mediated glutathione production in wild type MEF at 10 uM after 9 hrs using Elmans reagent relative to control; type: functional; how it was run: as §2

Row | Compound | Activity [1] | Activity [2] | fold change (FC) [3] | fold change (FC) [4] | Activity [5] | Activity [6] | Activity [7] | Activity [8] | Activity [9] [%] | Activity [10] [%] | viability at 50 µM [11] [%] | Activity [12] | further results
1 | C[S+]([O-])CCCCN=C=S (centres undefined) | inactive | inactive | 3.5 | 3.2 | Active | Active | Active | inactive | 40 | 20 |  |  | 
2 | S=C=NCCc1ccccc1 |  | inactive |  |  |  |  |  |  |  |  |  |  | 
3 | S=C=NCc1ccccc1 |  | inactive |  |  |  |  |  |  |  |  |  |  | 
4 | [Se]=C=NCc1ccccc1 [BENZYLISOSELENOCYANATE] |  |  |  |  |  |  |  |  |  |  | 0 | Active | 
5 | [Se]=C=NCCc1ccccc1 [PHENETHYLISOSELENOCYANATE] |  |  |  |  |  |  |  |  |  |  | 14 | Active | 
6 | C[S+]([O-])CCCCN=C=[Se] (centres undefined) [SUFORAPHANE ISOSELENOCYANATE] | inactive |  | 4.5 | 4.1 | 160% | Active | 5 | Active | 40 | 20 | 0 | Active | viability at 20 µM [13]: 50%; Activity [14]: inactive; Activity [15]: 30%; Activity [16]: 90%; Activity [17]: 70%; Activity [18]: Active; Activity [19]: Dose-dependent effect; Activity [20]: Dose-dependent effect; Activity [21]: Non-toxic; Activity [22]: Non-toxic; Ratio [23]: 4; Activity [24]: Active

Reference: ChEMBL document CHEMBL1156170, “Enhanced Nrf2-dependent induction of glutathione in mouse embryonic fibroblasts by isoselenocyanate analog of sulforaphane” (Bioorg Med Chem Lett, 2010)
